Data on one compound can be found in ChEMBL document CHEMBL1155539, “Discovery of 4-[1-[([1-[4-(trifluoromethyl)benzyl]-1H-indol-7-yl]carbonyl)amino]cyclopropyl]benzoic acid (MF-766), a highly potent and selective EP4 antagonist for treating inflammatory pain” (Bioorg Med Chem Lett, 2010).

In data set [1] the target is T1, Prostaglandin D2 receptor 2 (Homo sapiens, UniProt Q9Y5Y4).
T1 sequence (Q9Y5Y4 whole entry): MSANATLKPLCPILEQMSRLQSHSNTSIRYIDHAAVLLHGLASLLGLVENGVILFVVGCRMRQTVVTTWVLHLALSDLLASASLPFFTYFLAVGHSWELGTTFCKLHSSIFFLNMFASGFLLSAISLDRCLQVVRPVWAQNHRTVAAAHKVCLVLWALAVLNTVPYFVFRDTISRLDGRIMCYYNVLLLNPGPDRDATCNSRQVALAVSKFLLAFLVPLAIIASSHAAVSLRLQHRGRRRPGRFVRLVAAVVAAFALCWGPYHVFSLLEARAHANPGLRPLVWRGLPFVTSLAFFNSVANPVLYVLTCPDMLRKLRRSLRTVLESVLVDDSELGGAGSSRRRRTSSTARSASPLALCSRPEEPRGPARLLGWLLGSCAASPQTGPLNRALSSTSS
The experiment in a line: Displacement of [3H]PGD2 from human Prostanoid DP2 receptor expressed in HEK293-EBNA cells after 60 mins by scintillation counting. Type of data set: cell-based. (In general: Displacement assays read how much labelled ligand stays bound in the presence of the test substance.)

Data set [2] addresses Prostacyclin receptor (Homo sapiens, UniProt P43119). As to the kind of experiment: Displacement of [3H]iloprost from human prostanoid IP receptor expressed in HEK293-EBNA cells after 60 mins by scintillation counting. The data set is classed as cell-based.
The target in data set [3] is T2, Thromboxane A2 receptor (Homo sapiens, UniProt P21731).
T2 sequence (P21731 whole entry): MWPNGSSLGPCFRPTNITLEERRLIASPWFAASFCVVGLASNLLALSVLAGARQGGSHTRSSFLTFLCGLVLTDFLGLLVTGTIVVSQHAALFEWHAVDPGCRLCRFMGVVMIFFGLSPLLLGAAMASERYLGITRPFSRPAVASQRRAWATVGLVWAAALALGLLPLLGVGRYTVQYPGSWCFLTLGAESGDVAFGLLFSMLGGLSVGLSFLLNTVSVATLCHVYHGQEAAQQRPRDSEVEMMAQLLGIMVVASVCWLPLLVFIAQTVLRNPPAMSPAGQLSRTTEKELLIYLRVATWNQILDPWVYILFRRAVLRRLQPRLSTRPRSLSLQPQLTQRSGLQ
The experiment in a line: Displacement of [3H]SQ-29548 from human prostanoid TP receptor expressed in HEK293-EBNA cells after 60 mins by scintillation counting. Type of data set: cell-based.

In data set [4] the target is Prostaglandin F2-alpha receptor (Homo sapiens, UniProt P43088). As to the kind of experiment: Displacement of [3H]PGF2alpha from human prostanoid FP receptor expressed in HEK293-EBNA cells after 60 mins by scintillation counting. Type of data set: cell-based.
Prostaglandin F2-alpha receptor, sequence (P43088 whole entry): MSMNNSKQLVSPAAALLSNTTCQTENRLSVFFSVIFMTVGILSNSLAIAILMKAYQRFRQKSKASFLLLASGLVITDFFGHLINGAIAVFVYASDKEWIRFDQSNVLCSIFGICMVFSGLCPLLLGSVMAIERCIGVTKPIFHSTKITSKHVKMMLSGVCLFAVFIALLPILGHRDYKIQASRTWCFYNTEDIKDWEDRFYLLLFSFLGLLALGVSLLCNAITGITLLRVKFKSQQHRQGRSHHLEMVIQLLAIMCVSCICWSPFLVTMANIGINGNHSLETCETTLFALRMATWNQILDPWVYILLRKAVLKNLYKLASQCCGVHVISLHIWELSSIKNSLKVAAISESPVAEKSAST
The target of data set [5] is T3, Prostaglandin E2 receptor EP4 subtype (Homo sapiens, UniProt P35408). As to the kind of experiment: Antagonist activity at prostanoid EP4 receptor in human whole blood assessed as inhibition of TNF-alpha-induced IP-10 release in presence EP4 agonist L-000902688. Type of data set: functional, tissue-based.
T3 sequence (P35408 whole entry): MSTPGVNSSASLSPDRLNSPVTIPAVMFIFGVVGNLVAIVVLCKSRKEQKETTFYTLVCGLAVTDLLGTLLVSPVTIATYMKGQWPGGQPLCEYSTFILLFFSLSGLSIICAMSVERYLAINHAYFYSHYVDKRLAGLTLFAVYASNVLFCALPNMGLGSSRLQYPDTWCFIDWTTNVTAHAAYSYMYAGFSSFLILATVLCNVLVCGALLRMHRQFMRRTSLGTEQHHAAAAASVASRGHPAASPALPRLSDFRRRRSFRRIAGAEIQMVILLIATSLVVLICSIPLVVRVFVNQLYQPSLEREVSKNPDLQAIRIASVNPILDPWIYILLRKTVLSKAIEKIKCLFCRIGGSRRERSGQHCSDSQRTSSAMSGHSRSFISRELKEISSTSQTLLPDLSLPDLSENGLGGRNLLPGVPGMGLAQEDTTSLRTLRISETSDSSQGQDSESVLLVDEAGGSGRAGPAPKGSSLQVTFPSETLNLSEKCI
The test system of data set [6] is Hepatocyte. As to the kind of experiment: Metabolic stability in human hepatocytes. The data set is classed as ADME, cell-based.
Data set [7] can be described thus: Metabolic stability in dog hepatocytes. The data set is classed as ADME, cell-based, Canis lupus familiaris, Hepatocyte.
Data set [8] relates to Hepatocyte. As to the kind of experiment: Metabolic stability in rat hepatocytes. Type of data set: ADME, cell-based.
The nature of data set [9]: Volume of distribution in Sprague-Dawley rat at 5 mg/kg, iv and 20 mg/kg, po. Type of data set: ADME, organism-based. The note with it: in vivo. Put shortly:
(§1)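 Sprague-Dawley rats dosed iv at 5 mg/kg and po at 20 mg/kg. The iv group was n = 2 males given the free acid in 60% PEG 200 at 1 mL/kg. PK parameters were derived from plasma levels.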

The nature of data set [10]: Bioavailability in Sprague-Dawley rat at 5 mg/kg, iv and 20 mg/kg, po. The note with it: in vivo. Type of data set: ADME, organism-based. A digest of the protocol: as §1
Data set [11] can be described thus: AUC (0 to 24 hrs) in Sprague-Dawley rat at 20 mg/kg, po. The data set is classed as ADME, organism-based. Details: time < 24 hr, dose 20 mg/kg, route oral. The note with it: plasma. A digest of the protocol:
as §1

Data set [12] deals with Hepatocyte. As to the kind of experiment: Oxidative metabolism in human hepatocytes assessed as protein covalent binding after 2 hrs. The data set is classed as ADME, cell-based. A digest of the protocol:
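[3H]-labelled compound incubated with fresh rat or human hepatocytes for 2 h. Covalent protein binding was expressed as pmol-equiv/mg protein, and samples were checked for tritium loss by HPLC with radiometric detection.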

Data set [13] has as its system Rattus norvegicus. The experiment in a line: Antiinflammatory activity in rat assessed as inhibition of complete Freund's adjuvant-induced paw swelling administered daily once 9 days after adjuvant challenge measured on day 18. The data set is classed as functional. Conditions: read-out: ED50. A digest of the protocol: (§2)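 Rat adjuvant-induced arthritis model with daily dosing in mg/kg/day. Dose groups were 0, 0.001, 0.01, 0.1 and 1 mg/kg, plus a non-AIA control group. Primary and secondary paw swelling were scored as % inhibition relative to vehicle-treated arthritic rats, and ED50 was estimated from the dose–response.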

The test system of data set [14] is Rattus norvegicus. As to the kind of experiment: Antiinflammatory activity in rat assessed as inhibition of complete Freund's adjuvant-induced secondary paw swelling administered daily once 9 days after adjuvant challenge measured on day 18. Type of data set: functional. A digest of the protocol: as §2
Data set [15] in a line: Drug level in complete Freund's adjuvant challenged rat administered daily once 9 days after adjuvant challenge measured on day 18 after 2 hrs post dose. Type of data set: ADME, organism-based. Conditions: in vivo, read-out: Drug uptake. Put shortly: (§3)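 In a separate rat AIA experiment with daily dosing, plasma drug levels were measured 2 h and 24 h after the final dose.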

A short description of data set [16]: Drug level in complete Freund's adjuvant challenged rat administered daily once 9 days after adjuvant challenge measured on day 18 after 24 hrs post dose. The data set is classed as ADME, organism-based. Conditions: in vivo, read-out: Drug uptake. A digest of the protocol: as §3
The subject of data set [17] is Rattus norvegicus. The experiment in a line: Antiinflammatory activity in rat assessed as inhibition of complete Freund's adjuvant-induced primary paw swelling at 0.001 to 1 mg/kg administered daily once 9 days after adjuvant challenge measured on day 18. Type of data set: functional. Details: scale not given: the % may be the effect or the level left. Conditions: dose mg/kg 0.001-1. Put shortly: as §2

The test system of data set [18] is Rattus norvegicus. As to the kind of experiment: Antiinflammatory activity in rat assessed as inhibition of complete Freund's adjuvant-induced secondary paw swelling at 0.001 to 1 mg/kg administered daily once 9 days after adjuvant challenge measured on day 18. Type of data set: functional. Details: scale not given: the % may be the effect or the level left. The note with it: dose mg/kg 0.001-1. Put shortly:
as §2

In data set [19] the target is T3, Prostaglandin E2 receptor EP4 subtype. As to the kind of experiment: Displacement of [3H]PGE2 from human prostanoid EP4 receptor expressed in HEK293-EBNA cells after 60 mins by scintillation counting. Type of data set: cell-based.
Data set [20] concerns the target T4, Prostaglandin E2 receptor EP1 subtype (Homo sapiens, UniProt P34995).
T4 sequence (P34995 whole entry): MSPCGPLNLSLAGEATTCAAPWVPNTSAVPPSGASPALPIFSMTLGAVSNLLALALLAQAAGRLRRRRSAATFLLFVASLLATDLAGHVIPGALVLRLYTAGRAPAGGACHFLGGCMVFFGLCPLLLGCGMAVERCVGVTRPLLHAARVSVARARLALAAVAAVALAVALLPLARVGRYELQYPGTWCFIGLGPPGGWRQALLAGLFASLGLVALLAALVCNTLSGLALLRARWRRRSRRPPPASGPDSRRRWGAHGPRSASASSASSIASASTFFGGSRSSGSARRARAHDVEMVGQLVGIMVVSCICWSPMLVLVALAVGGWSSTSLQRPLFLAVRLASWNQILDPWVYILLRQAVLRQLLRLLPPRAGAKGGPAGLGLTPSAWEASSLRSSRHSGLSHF
The experiment in a line: Displacement of [3H]PGE2 from human prostanoid EP1 receptor expressed in HEK293-EBNA cells after 60 mins by scintillation counting. The data set is classed as cell-based.

In data set [21] the target is Prostaglandin E2 receptor EP2 subtype (Homo sapiens, UniProt P43116). As to the kind of experiment: Displacement of [3H]PGE2 from human prostanoid EP2 receptor expressed in HEK293-EBNA cells after 60 mins by scintillation counting. The data set is classed as cell-based.
Prostaglandin E2 receptor EP2 subtype, sequence (P43116 whole entry): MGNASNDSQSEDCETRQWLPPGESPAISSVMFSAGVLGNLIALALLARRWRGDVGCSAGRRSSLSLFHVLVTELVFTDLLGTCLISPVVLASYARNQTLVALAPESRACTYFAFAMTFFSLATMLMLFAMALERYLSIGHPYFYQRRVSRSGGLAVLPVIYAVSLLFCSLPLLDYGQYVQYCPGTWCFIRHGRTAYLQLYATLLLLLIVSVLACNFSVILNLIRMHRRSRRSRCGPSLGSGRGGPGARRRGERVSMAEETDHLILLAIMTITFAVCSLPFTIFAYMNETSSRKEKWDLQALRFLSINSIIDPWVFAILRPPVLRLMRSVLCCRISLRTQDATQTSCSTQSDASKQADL
For data set [22], the system named is Canis familiaris. As to the kind of experiment: Bioavailability in Beagle dog at 1 mg/kg, iv and 4 mg/kg, po. Conditions: in vivo.
Data set [23] in a line: Elimination half life in Beagle dog at 1 mg/kg, iv and 4 mg/kg, po. The note with it: in vivo, read-out: beta t1/2 (converted).

Structures are written as SMILES.

Broadly, the Ki is the equilibrium dissociation constant of an inhibitor or competing ligand from its target. One may read the IC50 as the concentration needed to halve the response being measured. As usually defined, the bioavailability is dose-corrected exposure relative to a reference, in per cent. One may read the AUC(0-t) as the area under the concentration-time curve up to a stated or last time point. One may read the ED50 as the dose that gives a 50% effect, or the effect in half of the subjects.

Prostacyclin receptor, sequence (P43119 whole entry): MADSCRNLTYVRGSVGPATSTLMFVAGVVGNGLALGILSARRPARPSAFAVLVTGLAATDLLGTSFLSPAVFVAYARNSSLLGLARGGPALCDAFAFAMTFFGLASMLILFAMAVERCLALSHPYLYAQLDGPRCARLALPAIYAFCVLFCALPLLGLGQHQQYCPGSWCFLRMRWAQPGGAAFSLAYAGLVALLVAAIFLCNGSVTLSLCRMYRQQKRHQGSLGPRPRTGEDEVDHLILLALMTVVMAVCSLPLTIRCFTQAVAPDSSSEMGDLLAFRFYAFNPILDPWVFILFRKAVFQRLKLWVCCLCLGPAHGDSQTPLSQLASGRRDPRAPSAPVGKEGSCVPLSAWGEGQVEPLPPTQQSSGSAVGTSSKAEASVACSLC

In the case of `O=C(O)c1ccc(C2(NC(=O)c3cccc4ccn(Cc5ccc(C(F)(F)F)cc5)c34)CC2)cc1`, the Ki in data set [1] was greater than 21 µM; in data set [2], greater than 22 µM; in data set [3] it was 6.7 µM; in [4], 6.4 µM; in data set [19], 0.00023 µM; in [20], 20 µM. The compound further came in with a Ki in data set [21] of 8 µM. Moreover, in [5], the IC50 amounted to 0.0095 µM. Moreover, the Stability entry in data set [6], in [7] and in data set [8] was “Stable” throughout. For the same compound, in data set [9], the Vd was 1 L/kg. In [10], the bioavailability worked out at 86%. In data set [11], the AUC(0-t) at 24 h was 150 µM·h. For the same compound, the Activity in data set [12] stood at 50 pmolequiv/mg; in data set [17], 70%; in [18], 100%. In addition, the ED50 in data set [13] came to 0.004 mg/kg/day. In data set [14], the ED100 is reported as 0.025 mg/kg/day. In addition, the concentration at 2 h in data set [15] turned out to be 28 nM. Besides, the concentration at 24 h in data set [16] stood at 3.1 nM. Also, the F in data set [22] is 74%. Further, in data set [23], the half-life was 2.6 h.
